Source: ChEMBL document CHEMBL3526126, “Amide hydrolysis of a novel chemical series of microsomal prostaglandin E synthase-1 inhibitors induces kidney toxicity in the rat” (Drug Metab Dispos, 2013)
≈ marks a conversion by molar mass, not a printed value.

Tests used:
Rattus norvegicus [1] = assay: Toxicity in Wistar Hannover rat kidney assessed as increase in organ weight at 1000 umol/kg, po qd administered for 7 days measured on day 7 by necroscopic analysis; type: organism-based; details: in vivo, 168 h
Rattus norvegicus [2] = assay: Toxicity in Wistar Hannover rat kidney assessed as presence of dilated tubules with cellular remnants within lumen at 1000 umol/kg, po qd administered for 7 days measured on day 7 by necroscopic analysis; type: organism-based; details: in vivo, 168 h
Rattus norvegicus [3] = assay: Toxicity in Wistar Hannover rat kidney assessed as dilated tubules with hypertrophic nuclei and cytoplasm at 1000 umol/kg, po qd administered for 7 days measured on day 7 by necroscopic analysis; type: organism-based; details: in vivo, 168 h
Rattus norvegicus [4] = assay: Toxicity in Wistar Hannover rat kidney assessed as multiple pyogranuloma in renal pelvis at 1000 umol/kg, po qd administered for 7 days measured after day 8 by hematoxylin/eosin staining-based light microscopic analysis; type: organism-based; details: in vivo, 168 h
Summary of the method: (§1)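 Wistar Hannover rats, about 8 weeks old, were gavaged once daily (10 ml/kg) for 7 days. One day after the last dose they were killed by carotid exsanguination under isoflurane/oxygen. Kidneys were fixed in buffered formalin, embedded in paraffin, sectioned, stained with hematoxylin and eosin, and examined by light microscopy.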

Rattus norvegicus [5] = assay: Toxicity in Wistar Hannover rat kidney assessed as inflammation in renal pelvis at 1000 umol/kg, po qd administered for 7 days measured after day 8 by hematoxylin/eosin staining-based light microscopic analysis; type: organism-based; details: in vivo, 168 h; summary of the method: as §1
Rattus norvegicus [6] = assay: Toxicity in Wistar Hannover rat kidney assessed as hemorrhage in renal pelvis at 1000 umol/kg, po qd administered for 7 days measured after day 8 by hematoxylin/eosin staining-based light microscopic analysis; type: organism-based; details: in vivo, 168 h; summary of the method: as §1
Rattus norvegicus [7] = assay: Toxicity in Wistar Hannover rat kidney assessed as increase in plasma urea level at 1000 umol/kg, po qd administered for 7 days measured on day 7; type: organism-based; details: in vivo, 168 h
Summary of the method: (§2)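 Wistar Hannover rats, about 8 weeks old, were acclimatized about 2 weeks and randomized by body weight. Dosing was by oral gavage (10 ml/kg) once daily for 7 days, with vehicle controls. At the end of dosing, plasma (lithium heparin) was taken from the orbital plexus under isoflurane/oxygen anaesthesia, and urea and creatinine were measured.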

Rattus norvegicus [8] = assay: Toxicity in Wistar Hannover rat kidney assessed as increase in plasma creatinine level at 1000 umol/kg, po qd administered for 7 days measured on day 7; type: organism-based; details: in vivo, 168 h; summary of the method: as §2
Rattus norvegicus [9] = assay: Toxicity in Wistar Hannover rat kidney assessed as tubular degeneration /regeneration at 500 umol/kg, po qd administered for 7 days […]; type: organism-based; details: in vivo, 168 h; summary of the method: as §1
[10] = Drug metabolism in Sprague-Dawley rat hepatocytes assessed as formation of 4-(phenylethynyl)benzoic acid metabolite hyd at 1 to 10 uM by radio monitoring method; type: ADME, cell-based, Hepatocyte
Summary of the method: (§3)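 Hepatocytes at 1 × 10^6 cells/ml in William's medium were incubated at 37°C with gentle shaking under 5% CO2, with substrate at […]. Separation was on an Atlantis T3 column (100 × 4.6 mm) at 1 ml/min, split 1:20 to the ion source and a flow scintillation monitor. Scintillation cocktail was added at 4 ml/min through a 0.5 ml flow cell.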

[11] = Drug metabolism in Sprague-Dawley rat hepatocytes assessed as formation of benzene-1,2-disulfonamide metabolite M1 at 1 to 10 uM by radio monitoring method; type: ADME, cell-based, Hepatocyte; summary of the method: as §3
Rattus norvegicus [12] = assay: Drug metabolism in Wistar Hannover rat assessed as formation of mono-oxidized metabolite +16 in plasma at 500 umol/kg, po qd administered for 7 days measured on day 7 by LC-MS analysis; type: ADME, organism-based; details: in vivo, 168 h
Rattus norvegicus [13] = assay: Drug metabolism in Wistar Hannover rat assessed as formation of 4-(phenylethynyl)benzoic acid metabolite conjugated with mono-oxidized metabolite in plasma at 500 umol/kg, po qd administered for 7 days measured on day 7 by LC-MS analysis; type: ADME, organism-based; details: in vivo, 168 h
Rattus norvegicus [14] = assay: Drug metabolism in Wistar Hannover rat assessed as formation of 4-(phenylethynyl)benzoic acid conjugated with mono-oxidized and sulfate conjugated matabolite in plasma at 500 umol/kg, po qd administered for 7 days measured on day 7 by LC-MS analysis; type: ADME, organism-based; details: in vivo, 168 h
[15] = Drug metabolism in cryopreserved human hepatocytes assessed as amide hydrolysis at 1 to 10 uM by LC-MS analysis; type: ADME, cell-based, Hepatocyte
Summary of the method: (§4)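 Hepatocytes at 1 × 10^6 cells/ml in William's medium incubated at 37°C with gentle shaking under 5% CO2. Substrate was at […]. Metabolites were analysed by LC-MS.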

[16] = Drug metabolism in Beagle dog hepatocytes assessed as amide hydrolysis at 1 to 10 uM by LC-MS analysis; type: ADME, cell-based, Canis lupus familiaris, Hepatocyte
Summary of the method: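 Cryopreserved male Beagle dog hepatocytes at 1 × 10^6 cells/ml in William's medium, shaken gently at 37°C under 5% CO2. Substrate was tested at two concentrations (1 and 10). Metabolites, including amide-hydrolysis products, were analysed by LC-MS.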

Rattus norvegicus [17] = assay: Drug metabolism in Wistar Hannover rat assessed as formation of [14C]-4-(phenylethynyl)benzoic acid metabolite hyd in plasma at 500 umol/kg, po qd administered for 7 days measured on day 7 by radio monitoring method; type: ADME, organism-based; details: in vivo, 168 h
[18] = Solubility in rat urine at pH 7 after 5 hrs; type: physicochemical
Summary of the method: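 Samples in rat urine at pH 7.0 were incubated at 37°C for 5 hours. They were analysed by HPLC on a C18 column with photodiode array and single mass detection.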

[19] = Drug metabolism in freshly prepared human hepatocytes assessed as amide hydrolysis at 1 to 10 uM by LC-MS analysis; type: ADME, cell-based, Hepatocyte; summary of the method: as §4
[20] = Effect on rat mPGES-1
[21] = Cmax in Sprague-Dawley rat at 1000 umol/kg, po qd administered for 7 days measured on day 7; type: ADME, organism-based; parameters: dose 1000 umol/kg, route oral; details: in vivo
Summary of the method: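 Toxicity study 2: 2 female satellite rats per dose group. Dosing was once daily by oral gavage (10 ml/kg) for 7 days. Tail-vein EDTA blood was taken at 2, 4, 6, 7 and 24 h on day 1 and on day 7, then chilled and centrifuged to plasma. Parent and M1 were quantified by LC-MS/MS, with M1 measured in negative electrospray mode.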

[22] = Cmax in Wistar Hannover rat at 1000 umol/kg, po qd measured on day 1; details: in vivo
[23] = Cmax in male Wistar Hannover rat at 1000 umol/kg, po qd measured on day 1; details: in vivo
[24] = Cmax in female Wistar Hannover rat at 500 umol/kg, po qd measured on day 1; details: in vivo
[25] = Cmax in female Wistar Hannover rat at 1000 umol/kg, po qd measured on day 1; details: in vivo
[26] = AUC (0 to 24 hrs) in male Wistar Hannover rat at 500 umol/kg, po qd measured on day 1; details: plasma
[27] = AUC (0 to 24 hrs) in female Wistar Hannover rat at 1000 umol/kg, po qd measured on day 1; details: plasma
[28] = Cmax in male Wistar Hannover rat at 500 umol/kg, po qd administered for 7 days measured on day 7; details: in vivo
[29] = AUC (0 to 24 hrs) in male Wistar Hannover rat at 500 umol/kg, po qd administered for 7 days measured on day 7; details: plasma
[30] = AUC (0 to 24 hrs) in female Wistar Hannover rat at 500 umol/kg, po qd administered for 7 days measured on day 7; details: plasma

NS(=O)(=O)c1ccccc1S(=O)(=O)NC(=O)c1ccc(C#Cc2ccccc2)cc1
Activity (Rattus norvegicus [1]): Toxic
Activity (Rattus norvegicus [2]): Toxic
Activity (Rattus norvegicus [3]): Toxic
Activity (Rattus norvegicus [4]): Toxic
Activity (Rattus norvegicus [5]): Toxic
Activity (Rattus norvegicus [6]): Toxic
Activity (Rattus norvegicus [7]): Toxic
Activity (Rattus norvegicus [8]): Toxic
Activity (Rattus norvegicus [9]): Toxic
Drug metabolism [10]: metabolite_detected
Drug metabolism [11]: metabolite_not_detected
Drug metabolism (Rattus norvegicus [12]): metabolite_detected
Drug metabolism (Rattus norvegicus [13]): metabolite_detected
Drug metabolism (Rattus norvegicus [14]): metabolite_detected
Drug metabolism [15]: metabolite_not_detected
Drug metabolism [16]: metabolite_not_detected
Drug metabolism (Rattus norvegicus [17]): metabolite_detected
solubility at 5 h [18]: 45 µM (≈ 19.8 µg/mL)
Drug metabolism [19]: metabolite_not_detected
Activity [20]: Not Active
Cmax [21]: 95 µM
Cmax [22]: 105 µM
Cmax [23]: 46 µM
Cmax [24]: 38 µM
Cmax [25]: 75 µM
AUC(0-t) at 24 h [26]: 840 µM·h
AUC(0-t) at 24 h [27]: 1020 µM·h
Cmax [28]: 68 µM
AUC at 24 h [29]: 480 µM·h
AUC at 24 h [30]: 430 µM·h
